Experiment [1] is filed under the species Rattus norvegicus. Nature of the experiment: In vitro inhibition of norepinephrine uptake in rat brain synaptosomes using [3H]NE. The experiment is classed as functional, organism-based.
The species entered for experiment [2] is Rattus norvegicus. Nature of the experiment: cells. In kind it is functional, organism-based, Synaptosomes. The conditions noted are these: Brain, 3 h.
The next experiment is filed under the species Mus musculus. Nature of the experiment: Anti-tetrabenazine (TBZ) activity, ability to prevent TBZ-induced ptosis in mice. In kind it is functional. The method, boiled down:
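Mice; compound given by an unstated route some hours before tetrabenazine (the time is truncated). Five animals per dose, with at least three to five doses. Ptosis scored 75-120 min after tetrabenazine injection on the Rubin scale (eyes closed = 100).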

pIC50: −log10 of the molar value.

In the case of `CN1Cc2sc(Br)cc2C(c2ccc(Br)cc2)C1` (configuration not stated), the negative logarithm of the IC50 (pIC50) is 5.80 in the experiment listed under Rattus norvegicus [1] and 5.39 in the experiment listed under Rattus norvegicus [2]. In addition, in the experiment listed under Mus musculus, the 50% effect level (ED50) was put at a dose of 0.8 mg/kg.
As for `COc1ccc(C2CN(C)Cc3sc(C)cc32)cc1.Cl` (configuration not stated), the pIC50 was 6.40 in the experiment filed under Rattus norvegicus [1] and 6.30 in the experiment filed under Rattus norvegicus [2]. In the experiment filed under Mus musculus, this compound returned an ED50 of 7.1 mg/kg.
The matching figures for `CN1Cc2sc([N+](=O)[O-])cc2C(c2ccc(Cl)cc2)C1` (configuration not stated): 6.10, 5.47 and greater than 40 mg/kg.
Take `CN1Cc2sc(C(C)(C)C)cc2C(c2ccc(Br)cc2)C1.Cl` (configuration not stated): the negative logarithm of the IC50 (pIC50) in the experiment filed under Rattus norvegicus [1] was 5.76; in the experiment listed under Rattus norvegicus [2], 5.24. This compound displayed an ED50 in the experiment listed under Mus musculus of 7 mg/kg.
Taken in the same sequence, the figures for `Cc1cc2c(s1)CN(C)CC2c1ccc(O)cc1.Cl` (configuration not stated) were 6.60, 6.34 and 10 mg/kg.
In the case of `CCCc1cc2c(s1)CN(C)CC2c1ccc(F)cc1.Cl` (configuration not stated), the figures for the pIC50 in the experiment filed under Rattus norvegicus [1] and in the experiment listed under Rattus norvegicus [2] were 5.96 and 6.11, respectively. Besides, the 50% effective dose (ED50) in the experiment filed under Mus musculus was determined as 13 mg/kg.
Consider `CN1Cc2sc(Cl)cc2C(c2ccccc2)C1.Cl` (configuration not stated), for which the negative logarithm of the IC50 (pIC50) in the experiment listed under Rattus norvegicus [1] is 5.85; in the experiment filed under Rattus norvegicus [2], less than 5.00. This compound displayed an ED50 in the experiment listed under Mus musculus greater than 40 mg/kg.
In the case of `CN1Cc2sc(N)cc2C(c2ccc(Cl)cc2)C1` (configuration not stated), the negative logarithm of the IC50 (pIC50) in the experiment listed under Rattus norvegicus [1] was 6.74; in the experiment filed under Rattus norvegicus [2] it was 6.68. In the experiment filed under Mus musculus, this compound registered a median effective dose (ED50) greater than 40 mg/kg.
With `Cc1cc2c(s1)CN(C)CC2c1ccc(C(F)(F)F)cc1.Cl` (configuration not stated), the results for the pIC50 in the experiment listed under Rattus norvegicus [1] and in the experiment filed under Rattus norvegicus [2] were 5.11 and 5.69, respectively. The compound also returned an ED50 in the experiment filed under Mus musculus greater than 40 mg/kg.
Taken in the same sequence, the figures for `Cc1ccc(C2CN(C)Cc3sc(CO)cc32)cc1.Cl` (configuration not stated) were 7.30, 5.92 and 0.7 mg/kg.
For `CCCc1cc2c(s1)CN(C)CC2c1ccc(Br)cc1.Cl` (configuration not stated), the figures for the negative-log IC50 (pIC50) in the experiment listed under Rattus norvegicus [1] and in the experiment filed under Rattus norvegicus [2] were 6.00 and 6.07, respectively. For the same compound, in the experiment listed under Mus musculus, the ED50 turned out to be 40 mg/kg.
As to `Cc1cc2c(s1)CN(C)CC2c1ccc(Cl)cc1.Cl` (configuration not stated), the negative-log IC50 (pIC50) in the experiment listed under Rattus norvegicus [1] was 6.72; in the experiment listed under Rattus norvegicus [2], 5.45. Further, the 50% effective dose (ED50) in the experiment listed under Mus musculus is greater than 40 mg/kg.
As to `Cl.c1ccc(C2CNCc3sccc32)cc1` (configuration not stated), the figures for the negative logarithm of the IC50 (pIC50) in the experiment filed under Rattus norvegicus [1] and in the experiment listed under Rattus norvegicus [2] were 5.52 and less than 5.00, respectively. Moreover, the ED50 in the experiment listed under Mus musculus was greater than 40 mg/kg.
Take `CN1Cc2c(N)cccc2C(c2ccccc2)C1` (configuration not stated) [NOMIFENSINE]: the median effective dose (ED50) in the experiment filed under Mus musculus was 1.7 mg/kg.
As to `CN(C)CCCN1c2ccccc2CCc2ccccc21` [IMIPRAMINE], the results for the pIC50 in the experiment filed under Rattus norvegicus [1] and in the experiment listed under Rattus norvegicus [2] were 5.30 and 6.64, respectively. Moreover, in the experiment listed under Mus musculus, the ED50 was found to be 2.3 mg/kg.
Taken in the same sequence, the figures for `CN1Cc2sc(Cl)cc2C(c2ccc(Cl)cc2)C1.Cl` (configuration not stated) were 5.80, 5.27 and 2.2 mg/kg.
For the compound `CN1Cc2sccc2C(c2ccc(Cl)cc2Cl)C1.Cl` (configuration not stated), the pIC50 in the experiment filed under Rattus norvegicus [1] is less than 5.00; in the experiment filed under Rattus norvegicus [2] it was 5.52. In the experiment listed under Mus musculus, this compound yielded a 50% effective dose (ED50) greater than 40 mg/kg.
The matching figures for `Cc1cc2c(s1)CN(C)CC2c1cccc(C(F)(F)F)c1.Cl` (configuration not stated): 5.47, less than 5.00 and greater than 40 mg/kg.
Taken in the same sequence, the figures for `Cc1cc2c(s1)CNCC2c1ccc(Br)cc1.Cl` (configuration not stated) were 6.12, 5.74 and greater than 40 mg/kg.
Taken in the same sequence, the figures for `CCCCN1Cc2sccc2C(c2ccc(Cl)cc2)C1.Cl` (configuration not stated) were less than 5.00, less than 5.00 and greater than 40 mg/kg.
As for `CN1Cc2sc(N)cc2C(c2ccc(Br)cc2)C1` (configuration not stated), the pIC50 in the experiment filed under Rattus norvegicus [1] is 6.89; in the experiment filed under Rattus norvegicus [2], 7.05. In the experiment filed under Mus musculus, this compound registered a median effective dose (ED50) of 7.4 mg/kg.
The matching figures for `Cc1ccc(C2CN(C)Cc3sc(Br)cc32)cc1.Cl` (configuration not stated): 6.19, 5.05 and 7.4 mg/kg.
The matching figures for `Cl.Clc1cc2c(s1)CNCC2c1ccc(Br)cc1` (configuration not stated): 5.44, less than 5.00 and greater than 40 mg/kg.
Taken in the same sequence, the figures for `CC(=O)Nc1cc2c(s1)CN(C)CC2c1ccc(Cl)cc1.Cl` (configuration not stated) were 6.24, 6.22 and 35 mg/kg.
Consider `COCc1cc2c(s1)CN(C)CC2c1ccc(Br)cc1` (configuration not stated), for which the negative-log IC50 (pIC50) in the experiment listed under Rattus norvegicus [1] is 6.43; in the experiment listed under Rattus norvegicus [2], 6.70. The ED50 in the experiment listed under Mus musculus was found to be 1.7 mg/kg.
Take `Cc1cc2c(s1)CN(C)CC2(C)c1ccc(Br)cc1` (configuration not stated): the negative-log IC50 (pIC50) in the experiment filed under Rattus norvegicus [1] is 5.47; in the experiment filed under Rattus norvegicus [2], 5.51. In the experiment filed under Mus musculus, the median effective dose (ED50) is 40 mg/kg.
With `COc1ccc(C2CN(C)Cc3sccc32)cc1OC.Cl` (configuration not stated), the negative-log IC50 (pIC50) in the experiment listed under Rattus norvegicus [1] is less than 5.00; in the experiment filed under Rattus norvegicus [2], 6.52. Further, the ED50 in the experiment listed under Mus musculus is greater than 40 mg/kg.
The matching figures for `Cc1ccc(C2CN(C)Cc3sc(Cl)cc32)cc1.Cl` (configuration not stated): 6.05, less than 5.00 and 5.9 mg/kg.
In the case of `Cc1sc2c(c1Br)C(c1ccc(Br)cc1)CN(C)C2.Cl` (configuration not stated), the pIC50 in the experiment listed under Rattus norvegicus [1] was 5.11; in the experiment listed under Rattus norvegicus [2] it was less than 5.00. The compound also displayed an ED50 in the experiment filed under Mus musculus greater than 40 mg/kg.
Take `CN1Cc2sc([N+](=O)[O-])cc2C(c2ccc(Br)cc2)C1.Cl` (configuration not stated): the pIC50 in the experiment filed under Rattus norvegicus [1] is 6.35; in the experiment filed under Rattus norvegicus [2], 5.61. In the experiment filed under Mus musculus, this compound yielded a median effective dose (ED50) of 3.6 mg/kg.
The matching figures for `Cc1cc2c(s1)CN(C)CC2c1c(Cl)cccc1Cl.Cl` (configuration not stated): less than 5.00, less than 5.00 and greater than 40 mg/kg.
Regarding `CN1Cc2sc(Br)cc2C(c2ccccc2)C1.Cl` (configuration not stated), the pIC50 in the experiment listed under Rattus norvegicus [1] is 5.64; in the experiment listed under Rattus norvegicus [2] it was less than 5.00. Moreover, the ED50 in the experiment listed under Mus musculus amounted to 6 mg/kg.
For the compound `CCC1(c2ccc(Br)cc2)CN(C)Cc2sc(C)cc21` (configuration not stated), the negative logarithm of the IC50 (pIC50) in the experiment listed under Rattus norvegicus [1] and in the experiment filed under Rattus norvegicus [2] was less than 5.00 each time. The compound also showed a 50% effective dose (ED50) in the experiment filed under Mus musculus greater than 40 mg/kg.
`Cc1cc2c(s1)CN(C)CC2c1ccc(Br)cc1.Cl` (configuration not stated): the negative logarithm of the IC50 (pIC50) in the experiment filed under Rattus norvegicus [1] was 6.30; in the experiment listed under Rattus norvegicus [2], 6.27. For the same compound, the 50% effective dose (ED50) in the experiment listed under Mus musculus worked out at 2.6 mg/kg.
Take `CCc1cc2c(s1)CN(CC)CC2c1ccc(C)cc1.Cl` (configuration not stated): the results for the negative logarithm of the IC50 (pIC50) in the experiment listed under Rattus norvegicus [1] and in the experiment filed under Rattus norvegicus [2] were 6.57 and 5.74, respectively. Besides, the 50% effective dose (ED50) in the experiment listed under Mus musculus was greater than 40 mg/kg.
As for `Oc1cccc(C2CNCc3sc(Cl)cc32)c1` (configuration not stated), the negative logarithm of the IC50 (pIC50) in the experiment filed under Rattus norvegicus [1] was 5.49; in the experiment filed under Rattus norvegicus [2], less than 5.00. Besides, in the experiment filed under Mus musculus, the ED50 is greater than 40 mg/kg.
In the case of `CN1Cc2sc(Cl)cc2C(c2ccc(Br)cc2)C1.Cl` (configuration not stated), the figures for the pIC50 in the experiment listed under Rattus norvegicus [1] and in the experiment listed under Rattus norvegicus [2] were 6.00 and 5.46, respectively. In the experiment listed under Mus musculus, this compound yielded a 50% effective dose (ED50) of 6.5 mg/kg.
Take `Cc1cc2c(s1)CN(C)CC2c1ccccc1.Cl` (configuration not stated): the results for the negative logarithm of the IC50 (pIC50) in the experiment listed under Rattus norvegicus [1] and in the experiment listed under Rattus norvegicus [2] were 6.25 and 5.10, respectively. This compound displayed an ED50 in the experiment listed under Mus musculus of 8.4 mg/kg.

The pIC50 is −log10 of the IC50, conventionally taken in molar units. One may read the ED50 as the midpoint of the dose-response relation. A higher ED50 goes with a need for a large dose.

The values are drawn from ChEMBL document CHEMBL1122764, “Synthesis and antidepressant activity of 4-aryltetrahydrothieno[2,3-c]pyridine derivatives” (J Med Chem, 1984).
